Laboratory results from ChEMBL document CHEMBL4251626, “4β-amidotriazole linked podophyllotoxin congeners: DNA topoisomerase-IIα inhibition and potential anticancer agents for prostate cancer” (Eur J Med Chem, 2018).
The source made the active and inactive calls. The rule behind the calls is not given here.

Columns and labels:
DU-145 [1] = test: Induction of apoptosis in human DU145 cells assessed as necrotic cells at 0.5 uM after 24 hrs by Annexin V-FITC/propidium iodide staining based flow cytometry (reference value: 1.65%); format: functional
MCF7 = test: Antiproliferative activity against human MCF7 cells after 48 hrs by MTT assay; format: functional, cell-based; conditions: MCF7, 48 h
In short: (§1)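 Cells in DMEM/10% FBS pre-incubated 24 h at 37 °C, then compound-treated 48 h (10 mM DMSO stock diluted in medium). MTT (10 µL of 5 mg/mL) added for 4 h; formazan dissolved in DMSO, absorbance read at 570 nm. IC50 = 50% inhibitory concentration, mean of three individual experiments.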

DU-145 [2] = test: Induction of apoptosis in human DU145 cells assessed as live cells at 0.5 uM after 24 hrs by Annexin V-FITC/propidium iodide staining based flow cytometry (reference value: 96.3%); format: functional
DU-145 [3] = test: Antimigratory activity against human DU145 cells at 0.5 to 1 uM after 24 to 48 hrs by phase contrast microscopic based scratch assay; format: functional, cell-based
In short: (§2)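 DU-145 cells seeded at 2x10^5/well and grown to confluence; wound made with a sterile 200 µL tip, debris washed off with PBS. Fresh medium with compound at the indicated concentrations added. Migration followed by phase-contrast microscopy with images at 0, 24 and 48 h.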

DU-145 [4] = test: Cell cycle arrest in human DU145 cells assessed as accumulation at G2/M phase at 0.5 uM after 24 hrs by propidium iodide staining based flow cytometry relative to control; format: functional
In short: (§3)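 DU-145 cells (2x10^5/well) serum-starved 24 h to synchronize, then treated in complete medium for 24 h. Harvested and fixed in 70% ethanol at -20 °C for 30 min. RNase A (0.1 mg/mL, 37 °C, 30 min), then propidium iodide (50 µg/mL, 30 min on ice, dark). DNA content measured by flow cytometry.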

HeLa = test: Antiproliferative activity against human HeLa cells after 48 hrs by MTT assay; format: functional, cell-based; in short: as §1
DU-145 [5] = test: Antiproliferative activity against human DU145 cells after 48 hrs by MTT assay; format: functional, cell-based; conditions: DU-145, 48 h; in short: as §1
A549 = test: Antiproliferative activity against human A549 cells after 48 hrs by MTT assay; format: functional, cell-based; conditions: A549, 48 h; in short: as §1
NIH3T3 = test: Antiproliferative activity against mouse NIH/3T3 cells after 48 hrs by MTT assay; format: cell-based; conditions: NIH3T3, 48 h; in short: as §1
DU-145 [6] = test: Induction of apoptosis in human DU145 cells assessed as early apoptotic cells at 0.5 uM after 24 hrs by Annexin V-FITC/propidium iodide staining based flow cytometry (reference value: 0.56%); format: functional
[7] = target: DNA topoisomerase 2-alpha (Homo sapiens) (UniProt P11388); test: Poison activity at recombinant human topoisomerase-2 alpha assessed as linear DNA formation using pHOT1 kDNA as substrate at 100 uM after 10 mins by agarose gel electrophoresis method
In short: (§4)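 Five units human recombinant topo II, 10 min at 37 °C. Stopped with loading-dye stop buffer; products resolved on 1% agarose gel in TAE (catenated, decatenated, linear DNA).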

DU-145 [8] = test: Induction of apoptosis in human DU145 cells assessed as late apoptotic cells at 1 uM after 24 hrs by Annexin V-FITC/propidium iodide staining based flow cytometry (reference value: 1.49%); format: functional
DU-145 [9] = test: Induction of apoptosis in human DU145 cells assessed as nuclear fragmentation at 0.5 to 1 uM after 24 hrs by Hoechst staining based fluorescence microscopic method; format: functional, cell-based
In short: (§5)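 DU-145 cells (1x10^5/well) incubated overnight, then treated 24 h. After three PBS washes, stained with Hoechst (1 µg/ml) for 20 min at 37 °C and washed. Imaged by fluorescence microscopy; random fields counted for chromatin condensation and nuclear fragmentation.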

DU-145 [10] = test: Induction of apoptosis in human DU145 cells assessed as cell detachment from substratum at 0.5 to 1 uM after 24 hrs by phase contrast microscopic method; format: functional, cell-based
In short: (§6)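 DU-145 cells (2x10^5/well) plated overnight; medium replaced with fresh medium containing compound at indicated concentrations for 24 h. Cell morphology examined and photographed by phase-contrast microscopy.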

HT-29 = test: Antiproliferative activity against human HT-29 cells after 48 hrs by MTT assay; format: functional, cell-based; conditions: HT-29, 48 h; in short: as §1
DU-145 [11] = test: Induction of apoptosis in human DU145 cells assessed as nuclear condensation at 0.5 to 1 uM after 24 hrs by Hoechst staining based fluorescence microscopic method; format: functional, cell-based; in short: as §5
HepG2 = test: Antiproliferative activity against human HepG2 cells after 48 hrs by MTT assay; format: functional, cell-based; conditions: HepG2, 48 h; in short: as §1
DU-145 [12] = test: Cell cycle arrest in human DU145 cells assessed as accumulation at G2/M phase at 1 uM after 24 hrs by propidium iodide staining based flow cytometry relative to control; format: functional; in short: as §3
DU-145 [13] = test: Induction of apoptosis in human DU145 cells assessed as early apoptotic cells at 1 uM after 24 hrs by Annexin V-FITC/propidium iodide staining based flow cytometry (reference value: 0.56%); format: functional
DU-145 [14] = test: Induction of ROS production in human DU145 cells at 0.5 to 1 uM after 24 hrs by DCFDA staining based fluorescence microscopic method; format: functional, cell-based
In short: (§7)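 DU-145 cells (2x10^5/well) plated overnight, then treated 24 h at indicated concentrations. Medium replaced with DCFDA (10 µM) for 30 min at room temperature in the dark. After PBS washes, fluorescence was imaged by microscopy and reported as mean fluorescence intensity.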

DU-145 [15] = test: Induction of mitochondrial membrane potential loss in human DU145 cells […] at 0.5 to 1 uM after 24 hrs by JC1 staining based flow cytometry; format: functional, cell-based
In short: (§8)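 Cells (2x10^5/well) treated 24 h, trypsinized and pelleted (400 g, 5 min). Incubated with freshly made JC-1 working solution for 15 min at 37 °C, washed twice in assay buffer. Analysed by flow cytometry as percentage of J-aggregate versus J-monomer cells.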

DU-145 [16] = test: Induction of apoptosis in human DU145 cells assessed as cell shrinkage at 0.5 to 1 uM after 24 hrs by phase contrast microscopic method; format: functional, cell-based; in short: as §6
DU-145 [17] = test: Induction of apoptosis in human DU145 cells assessed as late apoptotic cells at 0.5 uM after 24 hrs by Annexin V-FITC/propidium iodide staining based flow cytometry (reference value: 1.49%); format: functional
DU-145 [18] = test: Induction of apoptosis in human DU145 cells assessed as necrotic cells at 1 uM after 24 hrs by Annexin V-FITC/propidium iodide staining based flow cytometry (reference value: 1.65%); format: functional
DU-145 [19] = test: Induction of apoptosis in human DU145 cells assessed as live cells at 1 uM after 24 hrs by Annexin V-FITC/propidium iodide staining based flow cytometry (reference value: 96.3%); format: functional
DU-145 [20] = test: Induction of apoptosis in human DU145 cells after 24 hrs by Annexin V-FITC/propidium iodide staining based flow cytometry; format: functional, cell-based
DU-145 [21] = test: Induction of ROS production in human DU145 cells after 24 hrs by DCFDA staining based fluorescence microscopic method; format: functional, cell-based; in short: as §7
[22] = target: DNA topoisomerase 2-alpha (Homo sapiens) (UniProt P11388); test: Inhibition of recombinant human topoisomerase-2 alpha assessed as reduction in decatenation of pHOT1 kDNA at 100 uM after 10 mins by agarose gel electrophoresis method; in short: as §4
DU-145 [23] = test: Induction of apoptosis in human DU145 cells assessed as nuclear fragmentation at 2 uM after 24 hrs by Hoechst staining based fluorescence microscopic method; format: functional, cell-based; in short: as §5
DU-145 [24] = test: Induction of apoptosis in human DU145 cells assessed as nuclear condensation at 2 uM after 24 hrs by Hoechst staining based fluorescence microscopic method; format: functional, cell-based; in short: as §5
DU-145 [25] = test: Induction of apoptosis in human DU145 cells assessed as necrotic cells at 2 uM after 24 hrs by Annexin V-FITC/propidium iodide staining based flow cytometry (reference value: 1.65%); format: functional
DU-145 [26] = test: Induction of apoptosis in human DU145 cells assessed as early apoptotic cells at 2 uM after 24 hrs by Annexin V-FITC/propidium iodide staining based flow cytometry (reference value: 0.56%); format: functional
DU-145 [27] = test: Induction of apoptosis in human DU145 cells assessed as morphological changes at 2 uM after 24 hrs by phase contrast microscopic method; format: functional, cell-based; in short: as §6
DU-145 [28] = test: Induction of apoptosis in human DU145 cells assessed as late apoptotic cells at 2 uM after 24 hrs by Annexin V-FITC/propidium iodide staining based flow cytometry (reference value: 1.49%); format: functional
DU-145 [29] = test: Induction of ROS production in human DU145 cells at 2 uM after 24 hrs by DCFDA staining based fluorescence microscopic method; format: functional, cell-based; in short: as §7
DU-145 [30] = test: Induction of mitochondrial membrane potential loss in human DU145 cells […] at 2 uM after 24 hrs by JC1 staining based flow cytometry; format: functional, cell-based; in short: as §8
DU-145 [31] = test: Antimigratory activity against human DU145 cells at 2 uM after 24 to 48 hrs by phase contrast microscopic based scratch assay; format: functional, cell-based; in short: as §2
DU-145 [32] = test: Cell cycle arrest in human DU145 cells assessed as accumulation at G2/M phase at 2 uM after 24 hrs by propidium iodide staining based flow cytometry relative to control; format: functional; in short: as §3
DU-145 [33] = test: Induction of apoptosis in human DU145 cells assessed as live cells at 2 uM after 24 hrs by Annexin V-FITC/propidium iodide staining based flow cytometry (reference value: 96.3%); format: functional

Chain of DNA topoisomerase 2-alpha (Homo sapiens) (P11388 whole entry, the tested form may be a part): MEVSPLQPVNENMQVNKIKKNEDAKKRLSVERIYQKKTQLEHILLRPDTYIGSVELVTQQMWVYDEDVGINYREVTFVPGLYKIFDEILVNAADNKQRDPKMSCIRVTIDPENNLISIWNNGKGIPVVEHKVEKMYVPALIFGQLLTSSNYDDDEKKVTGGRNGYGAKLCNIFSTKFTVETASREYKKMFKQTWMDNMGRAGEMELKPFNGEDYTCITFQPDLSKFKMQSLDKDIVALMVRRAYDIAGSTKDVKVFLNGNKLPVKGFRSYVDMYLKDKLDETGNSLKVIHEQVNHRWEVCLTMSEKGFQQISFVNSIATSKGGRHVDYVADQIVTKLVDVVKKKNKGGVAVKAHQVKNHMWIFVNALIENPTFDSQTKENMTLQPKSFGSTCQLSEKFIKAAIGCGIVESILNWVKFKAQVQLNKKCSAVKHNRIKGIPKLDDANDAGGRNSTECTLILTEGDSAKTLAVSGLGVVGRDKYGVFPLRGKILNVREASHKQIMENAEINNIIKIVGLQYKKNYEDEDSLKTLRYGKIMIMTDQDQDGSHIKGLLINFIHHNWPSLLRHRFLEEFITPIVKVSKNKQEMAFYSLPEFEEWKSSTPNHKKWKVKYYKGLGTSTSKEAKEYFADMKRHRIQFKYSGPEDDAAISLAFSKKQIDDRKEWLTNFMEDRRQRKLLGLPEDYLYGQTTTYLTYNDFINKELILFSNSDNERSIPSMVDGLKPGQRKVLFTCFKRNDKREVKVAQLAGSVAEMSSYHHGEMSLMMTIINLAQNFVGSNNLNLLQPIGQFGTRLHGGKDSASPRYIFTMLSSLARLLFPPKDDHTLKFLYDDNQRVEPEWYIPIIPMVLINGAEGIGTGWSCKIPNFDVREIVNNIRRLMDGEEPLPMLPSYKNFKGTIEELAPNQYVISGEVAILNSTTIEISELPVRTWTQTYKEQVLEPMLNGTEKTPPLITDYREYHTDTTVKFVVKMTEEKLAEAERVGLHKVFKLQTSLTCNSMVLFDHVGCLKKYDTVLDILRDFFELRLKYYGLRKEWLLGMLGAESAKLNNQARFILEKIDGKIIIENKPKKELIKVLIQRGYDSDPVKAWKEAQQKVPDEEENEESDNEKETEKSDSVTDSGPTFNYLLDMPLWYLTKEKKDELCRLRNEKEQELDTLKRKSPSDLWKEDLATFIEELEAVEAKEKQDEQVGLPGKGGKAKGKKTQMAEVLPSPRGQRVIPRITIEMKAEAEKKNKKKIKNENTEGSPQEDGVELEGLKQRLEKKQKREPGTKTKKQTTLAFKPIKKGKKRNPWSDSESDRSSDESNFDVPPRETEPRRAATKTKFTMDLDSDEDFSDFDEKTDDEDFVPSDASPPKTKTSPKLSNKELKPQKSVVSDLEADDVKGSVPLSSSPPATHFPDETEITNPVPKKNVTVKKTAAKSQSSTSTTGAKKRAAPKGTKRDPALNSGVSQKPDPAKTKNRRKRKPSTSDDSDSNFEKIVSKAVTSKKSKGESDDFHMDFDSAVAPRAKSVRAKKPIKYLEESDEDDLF

Structure (SMILES)	Activity (DU-145 [1])	IC50 (MCF7)	Activity (DU-145 [2])	Activity (DU-145 [3])	Activity (DU-145 [4])	IC50 (HeLa)	IC50 (DU-145 [5])	IC50 (A549)	IC50 (NIH3T3)	Activity (DU-145 [6])	Activity [7]	Activity (DU-145 [8])	Activity (DU-145 [9])	Activity (DU-145 [10])	IC50 (HT-29)	Activity (DU-145 [11])	IC50 (HepG2)	Activity (DU-145 [12])	Activity (DU-145 [13])	Activity (DU-145 [15])	further results
COc1cc([C@@H]2c3cc4c(cc3C(NC(=O)c3cn(-c5ccc(Cl)cc5)nn3)[C@H]3COC(=O)[C@H]23)OCO4)cc(OC)c1OC (single isomer, unassigned)	0.41%	970 nM	93.72%	inactive	31.94%	780 nM	700 nM	1200 nM	89000 nM	3.94%	Active	1.8%	Active	Active	4110 nM	Active	780 nM	35.61%	4.35%	inactive	Activity (DU-145 [14]): Active; Activity (DU-145 [16]): Active; Activity (DU-145 [17]): 1.93%; Activity (DU-145 [18]): 0.16%; Activity (DU-145 [19]): 93.69%
COc1cc([C@@H]2c3cc4c(cc3C(NC(=O)c3cn(-c5ccc(C(F)(F)F)cc5)nn3)[C@H]3COC(=O)[C@H]23)OCO4)cc(OC)c1OC (single isomer, unassigned)	0.74%	1350 nM	89.65%	Active	52.42%	1210 nM	890 nM	1960 nM	83800 nM	7.01%		2.46%	Active	Active	4400 nM	Active	1210 nM	56.16%	17.65%	Active	Activity (DU-145 [20]): Dose-dependent effect; Activity (DU-145 [21]): Dose-dependent effect; Activity (DU-145 [16]): Active; Activity (DU-145 [17]): 2.6%; Activity (DU-145 [18]): 0.05%; Activity (DU-145 [19]): 79.84%; inhibition [22]: Active
COc1ccc(-n2cc(C(=O)NC3c4cc5c(cc4[C@@H](c4cc(OC)c(OC)c(OC)c4)[C@H]4C(=O)OC[C@H]34)OCO5)nn2)cc1 (single isomer, unassigned)	0.4%	1110 nM	91.01%	Active	56.71%	6490 nM	990 nM	1610 nM	62900 nM	6.76%	Active	3.12%	Active	Active	11400 nM	Active	2790 nM	64.3%	7%	Active	Activity (DU-145 [20]): Dose-dependent effect; Activity (DU-145 [21]): Dose-dependent effect; Activity (DU-145 [16]): Active; Activity (DU-145 [17]): 1.83%; Activity (DU-145 [18]): 0.99%; Activity (DU-145 [19]): 88.89%
COc1cc([C@@H]2c3cc4c(cc3[C@@H](O[C@@H]3O[C@@H]5CO[C@@H](C)O[C@H]5[C@H](O)[C@H]3O)[C@H]3COC(=O)[C@H]23)OCO4)cc(OC)c1O [ETOPOSIDE]		1620 nM				2710 nM	2350 nM	1970 nM			Active				1870 nM		2840 nM				Activity (DU-145 [23]): Active; Activity (DU-145 [24]): Active; Activity (DU-145 [25]): 0.53%; Activity (DU-145 [26]): 4.52%; Activity (DU-145 [27]): Active; Activity (DU-145 [28]): 3.86%; Activity (DU-145 [29]): Active; Activity (DU-145 [30]): Active; Activity (DU-145 [31]): Active; Activity (DU-145 [32]): 71.53%; Activity (DU-145 [33]): 91.09%
